# Measured values: ChEMBL document CHEMBL4609986 (Bioorg Med Chem, 2020)
# Tests used:
# [1] = biological target: T1, Dual specificity tyrosine-phosphorylation-regulated kinase 1A (Homo sapiens, UniProt Q13627); test: Inhibition of DYRK1A in human pancreatic islets assessed as induction of pancreatic beta-cells replication measured after 48 hrs by Hoechst 33342 staining based analysis
# In short: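 Human islets (85-95% purity) rested 12 h in low-glucose DMEM with 10% FBS and 20 nM exendin-4. Dispersed to single cells and plated on 804G-conditioned-matrix 384-well plates for 48 h. Treated 48 h, then fixed with 4% PFA. Stained with anti-insulin, anti-Ki-67 and 4 μM Hoechst 33342; Ki67+Insulin+/Insulin+ scored by high-content imaging against per-plate cutoffs.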
# Homo sapiens = species on record: Homo sapiens; test: Selectivity index, ratio of CC50 for human HEK293T cells transfected with DYRK1A co-tranfected with Renilla plasmid, pGL3-NFAT and NFATc1 assessed as reduction in luciferase activity by measuring cell number to EC50 for human DYRK1A transfected in HEK293T cells co-transfected with Renilla plasmid, pGL3-NFAT and NFATc1 assessed as derepression of NFAT-dependent luciferase activity measured after 48 hrs by luciferase assay; type: cell-based
# In short: (§1)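 HEK293T cells transfected with PEI using DYRK1A, Renilla plasmid, IL-2-based pGL3-NFAT firefly reporter and NFATc1. Next day the same transfected population was split into 96-well plates; 6 h later cells were treated for 48 h (11-point dose curve, n = 4), then lysed. EC50 from firefly/Renilla ratio, 4-parameter agonist fit. CC50 from loss of constitutive Renilla signal, 4-parameter inhibitor fit.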
# HEK-293T = test: (§2) Cytotoxicity against human HEK293T cells transfected with DYRK1A co-tranfected with Renilla plasmid, pGL3-NFAT and NFATc1 assessed as reduction in luciferase activity by measuring cell number; type: cell-based; settings: hek-293t; in short: as §1
# [2] = Cytotoxicity against mouse R7T1 cells assessed as reduction in cell viability measured after 48 hrs by Hoechst 33342 staining based analysis
# In short: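 Mouse R7T1 β-cells cultured in high-glucose DMEM with 10% FBS, doxycycline and pyruvate, plated at 25,000 cells/well. Treated in quadruplicate 6 h later (0.169–10,000 nM) for 48 h. Cells fixed in paraformaldehyde and stained with 4 μM Hoechst 33342; nuclei counted by high-content imaging.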
# [3] = biological target: T1, Dual specificity tyrosine-phosphorylation-regulated kinase 1A; test: Inhibition of human DYRK1A transfected in HEK293T cells co-transfected with Renilla plasmid, pGL3-NFAT and NFATc1 assessed as derepression of NFAT-dependent luciferase activity measured after 48 hrs by luciferase assay; type: cell-based, HEK-293T; in short: as §1
# [4] = Selectivity index, ratio of CC50 for mouse R7T1 cells assessed as reduction in cell viability measured after 48 hrs by Hoechst 33342 staining based analysis to MEC for inhibition of DYRK1A in human pancreatic islets assessed as induction of pancreatic beta-cells replication measured after 48 hrs by Hoechst 33342 staining based analysis
# [5] = as §2; type: cell-based, HEK-293T; in short: as §1
Structure (SMILES),MEC [1],EC50 [3],Ratio CC50/EC50 (Homo sapiens),CC50 (HEK-293T),CC50 [2],Selectivity Index [4],CC50 [5]
CCCCNC(=O)c1cnc2ccc(-c3cc(Cl)c(O)c(Cl)c3)nc2c1N[C@H]1CC[C@H](C(N)=O)CC1,125 nM,175 nM,39,6850 nM,1790 nM,14,–
CCOC(=O)c1cnc2ccc(-c3cc(Cl)c(O)c(Cl)c3)nc2c1N[C@H]1CC[C@H](C)CC1,–,> 10000 nM,–,–,–,–,> 10000 nM
NC(=O)[C@H]1CC[C@H](Nc2c(CO)cnc3ccc(-c4cc(Cl)c(O)c(Cl)c4)nc23)CC1,–,678 nM,> 15,–,–,–,> 10000 nM
CCOC(=O)c1cnc2ccc(-c3cc(Cl)c(O)c(Cl)c3)nc2c1N1CCCCC1,–,203 nM,17,–,–,–,3460 nM
CCOC(=O)c1cnc2ccc(-c3cc(Cl)c(O)c(Cl)c3)nc2c1N1CCNCC1,250 nM,73 nM,> 137,–,> 10000 nM,>40,10000 nM
CCOC(=O)c1cnc2ccc(-c3ccc(N)cc3)nc2c1N[C@H]1CC[C@H](CN(C)C)CC1,–,2100 nM,> 5,–,–,–,> 10000 nM
NC(=O)C[C@H]1CC[C@H](Nc2c(CO)cnc3ccc(-c4cc(Cl)c(O)c(Cl)c4)nc23)CC1,500 nM,74 nM,27,–,1080 nM,2.2,1970 nM
CCOC(=O)c1cnc2ccc(-c3ccc(C(N)=O)cc3)nc2c1N[C@H]1CC[C@H](CN(C)C)CC1,–,4660 nM,> 2,–,–,–,> 10000 nM
CCOC(=O)c1cnc2ccc(-c3cc(C)nc(C)c3)nc2c1N[C@H]1CC[C@H](CN(C)C)CC1,–,> 10000 nM,–,–,–,–,> 10000 nM
CCOC(=O)c1cnc2ccc(-c3ccc(O)cc3)nc2c1N[C@H]1CC[C@H](CN(C)C)CC1,–,300 nM,> 33,> 10000 nM,–,–,–
CN(C)C[C@H]1CC[C@H](Nc2c(C(=O)N3CCOCC3)cnc3ccc(-c4cc(Cl)c(O)c(Cl)c4)nc23)CC1,–,641 nM,> 16,> 10000 nM,–,–,–
CCOC(=O)c1cnc2ccc(-c3ccc(O)nc3)nc2c1N[C@H]1CC[C@H](CN(C)C)CC1,–,1340 nM,> 7.5,–,–,–,> 10000 nM
CCOC(=O)c1cnc2ccc(-c3ccnc(O)c3)nc2c1N[C@H]1CC[C@H](CN(C)C)CC1,–,383 nM,6,–,–,–,2360 nM
CCOC(=O)c1cnc2ccc(-c3ccnc(N)c3)nc2c1N[C@H]1CC[C@H](CN2CCCCC2)CC1,–,114 nM,12,–,–,–,1350 nM
CCOC(=O)c1cnc2ccc(-c3cc(Cl)c(O)c(Cl)c3)nc2c1N[C@H]1CC[C@H](C(=O)N2CCOCC2)CC1,250 nM,97 nM,21,–,2080 nM,8.3,3010 nM
CCOC(=O)c1cnc2ccc(-c3cc(Cl)c(O)c(Cl)c3)nc2c1N[C@H]1CC[C@H](CO)CC1,250 nM,100 nM,27,–,785 nM,3.1,2670 nM
CCOC(=O)c1cnc2ccc(-c3cc(Cl)c(O)c(Cl)c3)nc2c1N1CCOCC1,–,105 nM,35,–,–,–,3680 nM
CCOC(=O)c1cnc2ccc(-c3ccnc(C)c3)nc2c1N[C@H]1CC[C@H](CN(C)C)CC1,–,–,> 7,–,–,–,> 10000 nM
CCOC(=O)c1cnc2ccc(-c3cc(Cl)c(O)c(Cl)c3)nc2c1N1CCC(C)CC1,–,123 nM,> 82,–,–,–,> 10000 nM
CCOC(=O)c1cnc2ccc(-c3cc(Cl)cc(Cl)c3)nc2c1N[C@H]1CC[C@H](CN(C)C)CC1,–,> 10000 nM,–,–,–,–,> 10000 nM
CCOC(=O)c1cnc2ccc(-c3cc(Cl)c(O)c(Cl)c3)nc2c1N[C@H]1CC[C@H](C(N)=O)CC1,–,1250 nM,> 8,–,–,–,> 10000 nM
CCOC(=O)c1cnc2ccc(-c3ccc(C(=O)O)cc3)nc2c1N[C@H]1CC[C@H](CN(C)C)CC1,–,990 nM,> 10,–,–,–,> 10000 nM
CCOC(=O)c1cnc2ccc(-c3ccnc(N)c3)nc2c1N[C@H]1CC[C@H](CN2CCCC2)CC1,–,108 nM,7,–,–,–,756 nM
CCOC(=O)c1cnc2ccc(-c3ccnc(N)c3)nc2c1N[C@H]1CC[C@H](CN(C)C)CC1,22 nM,59 nM,19,–,328 nM,15,1130 nM
CN(C)C[C@H]1CC[C@H](Nc2c(C(=O)N(C)C)cnc3ccc(-c4cc(Cl)c(O)c(Cl)c4)nc23)CC1,–,354 nM,> 28,> 10000 nM,–,–,–

# Continued, in another order:
MEC [1],EC50 [3],Structure (SMILES),Ratio CC50/EC50 (Homo sapiens),CC50 (HEK-293T),CC50 [2],Selectivity Index [4],CC50 [5]
> 500 nM,46 nM,CCNC(=O)c1cnc2ccc(-c3ccnc(N)c3)nc2c1N[C@H]1CC[C@H](CN(C)C)CC1,> 216,> 10000 nM,330 nM,–,–
68 nM,15 nM,CCOC(=O)c1cnc2ccc(-c3cc(Cl)c(O)c(Cl)c3)nc2c1N[C@H]1CC[C@H](CNC(C)=O)CC1,217,3340 nM,1020 nM,15,–
–,3 nM,CC(C)CCNC(=O)c1cnc2ccc(-c3cc(Cl)c(O)c(Cl)c3)nc2c1N[C@H]1CC[C@H](CN(C)C)CC1,8,–,–,–,21 nM
31 nM,26 nM,CCOC(=O)c1cnc2ccc(-c3cc(Cl)c(O)c(Cl)c3)nc2c1Nc1ccc(CN(C)C)cc1,146,–,226 nM,7.3,3790 nM
–,6 nM,CC(C)CNC(=O)c1cnc2ccc(-c3cc(Cl)c(O)c(Cl)c3)nc2c1N[C@H]1CC[C@H](CN(C)C)CC1,3,–,–,–,16 nM
–,6 nM,CCCNC(=O)c1cnc2ccc(-c3cc(Cl)c(O)c(Cl)c3)nc2c1N[C@H]1CC[C@H](CN(C)C)CC1,7,–,–,–,38 nM
–,5 nM,CCCCCNC(=O)c1cnc2ccc(-c3cc(Cl)c(O)c(Cl)c3)nc2c1N[C@H]1CC[C@H](CN(C)C)CC1,4,–,–,–,19 nM
–,6 nM,CNC(=O)c1cnc2ccc(-c3cc(Cl)c(O)c(Cl)c3)nc2c1N[C@H]1CC[C@H](CN(C)C)CC1,6,–,–,–,36 nM
–,4 nM,CCCCNC(=O)c1cnc2ccc(-c3cc(Cl)c(O)c(Cl)c3)nc2c1N[C@H]1CC[C@H](CN2CCOCC2)CC1,18,–,–,–,79 nM
–,7 nM,CCOC(=O)c1cnc2ccc(-c3cc(Cl)c(O)c(Cl)c3)nc2c1N[C@H]1CC[C@H](CN2CCOCC2)CC1,71,–,–,–,491 nM
125 nM,11 nM,CC(=O)c1cnc2ccc(-c3cc(Cl)c(O)c(Cl)c3)nc2c1N[C@H]1CC[C@H](C(N)=O)CC1,153,–,231 nM,1.8,1660 nM
–,15 nM,CN(C)C[C@H]1CC[C@H](Nc2c(C(N)=O)cnc3ccc(-c4cc(Cl)c(O)c(Cl)c4)nc23)CC1,4,–,–,–,69 nM
10 nM,45 nM,CN(C)C[C@H]1CC[C@H](Nc2c(C#N)cnc3ccc(-c4cc(Cl)c(O)c(Cl)c4)nc23)CC1,> 220,> 10000 nM,160 nM,16,–
–,6 nM,CCNC(=O)c1cnc2ccc(-c3cc(Cl)c(O)c(Cl)c3)nc2c1N[C@H]1CC[C@H](CN(C)C)CC1,7,–,–,–,39 nM
250 nM,12 nM,CCOC(=O)c1cnc2ccc(-c3cc(C)c(O)c(C)c3)nc2c1N[C@H]1CC[C@H](CN(C)C)CC1,> 842,> 10000 nM,> 10000 nM,>40,–
–,9 nM,CCOC(=O)c1cnc2ccc(-c3cc(Cl)c(O)c(Cl)c3)nc2c1N[C@H]1CC[C@H](N)CC1,5,–,–,–,44 nM
500 nM,16 nM,CC(=O)NC[C@H]1CC[C@H](Nc2c(CO)cnc3ccc(-c4cc(Cl)c(O)c(Cl)c4)nc23)CC1,71,1140 nM,1710 nM,3.4,–
